Source: PubChem BioAssay
RGS4 inh: RGS4 inhibitors, primary screen, cell-based, HEK293 M3R inducible RGS4, calcium flux; Regulator of G-protein signaling 4 (Homo sapiens), P49798; Fluo-4 calcium flux; stronger effect = higher value; triggered by carbachol at its EC20; B-score at 10 µM; hit rate 0.45% among 310,000;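 active = B-score, a plate-corrected calcium signal, over three deviations above library mean, with baseline fluorescence within five deviations of library mean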;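 also: RGS4 expression induced by doxycycline in cells with stable M3 receptor; B-score is computed from the integrated fluorescence ratio over baseline after carbachol; higher B-score means a larger calcium signal and so more RGS4 inhibition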
Target sequence (P49798 whole entry, looked up): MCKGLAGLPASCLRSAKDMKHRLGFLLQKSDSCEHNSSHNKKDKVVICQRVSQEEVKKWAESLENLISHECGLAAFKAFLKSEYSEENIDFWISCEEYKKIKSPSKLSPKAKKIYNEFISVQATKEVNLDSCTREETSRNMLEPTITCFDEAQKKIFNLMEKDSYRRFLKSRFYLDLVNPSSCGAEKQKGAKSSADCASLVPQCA
MrgX1 allo act: positive allosteric modulators of MrgX1, primary screen, HEK293 cells, Fluo-4 calcium flux; FDSS; stronger effect = higher value; AID 588675, 2011; hit rate 0.63% among 310,000; B-score at 10 µM; Mas-related G-protein coupled receptor member X1 (Homo sapiens), Q96LB2;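 active = plate-corrected calcium response at least 3 library SD above typical, normal starting fluorescence, not activating the receptor alone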;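 also: compound read alongside a low EC10 to EC30 dose of BAM8-22 agonist; peak minus trough fluorescence over baseline measured at the second addition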
MrgX1 antagonist: antagonists of human MrgX1 receptor, primary screen, HEK293 cells, Fluo-4 calcium flux | AID 588676, 2011 | BAM8-22 antagonism; stronger effect = lower value | Mas-related G-protein coupled receptor member X1 (Homo sapiens), Q96LB2 | B-score at 10 µM | hit rate 1.3% among 310,000;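 active = calcium-response B-score plate-corrected more than 3 library SD below zero, starting fluorescence within 5 deviations, no agonist response on first addition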;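 also: peak minus trough fluorescence over baseline after final BAM8-22 challenge near maximal dose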
RGS4 act: RGS4 potentiators or activators, primary screen, cell-based, HEK293 M3R inducible RGS4, calcium flux. carbachol calcium flux Fluo4; stronger effect = lower value. hit rate 0.92% among 310,000. AID 463111, 2010. B-score at 10 µM;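 active = B-score of the integrated calcium signal more than 4 SD below the library mean, with starting fluorescence not abnormally high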;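 also: negative B-score means reduced calcium response which marks RGS4 activation or potentiation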
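Material: Inducible-RGS4 HEK293 cells carrying M3 receptor; also added: carbachol at ECmax as muscarinic agonist stimulus; incubation: compound preincubation 20 min at room temperature before agonist; signal: Fluo4-AM (2 µM) calcium-flux fluorescence, kinetic read; measure: integrated calcium ratio converted to B score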
MrgX1 ag: agonists of human MrgX1 receptor, primary screen, HEK293 cells, Fluo-4 calcium flux. Mas-related G-protein coupled receptor member X1 (Homo sapiens), Q96LB2. Fluo-4 calcium fluorescence, agonist mode; stronger effect = higher value. B-score at 10 µM. hit rate 0.44% among 310,000. AID 588627, 2011;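 active = calcium response B-score plate-corrected fluorescence ratio at least 3 library SD, with starting fluorescence B-score inside 5 SD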
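System – MrgX1-expressing HEK293 cells · Incubation – cells plated overnight, dye loaded 0.5 h 37 °C, 0.5 h room temperature · Technique – kinetic Fluo-4 NW fluorescence of intracellular calcium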
Numbers without * were called inactive. The list is not random: actives were taken first. Their share in the collection is about 3.5%.

`O=C(NCCOc1ccc(F)cc1)C1CCC(=O)N(CCc2ccccn2)C1` (stereo unspecified) gave RGS4 inh inactive, MrgX1 allo act inactive, MrgX1 antagonist inactive, RGS4 act inactive and MrgX1 ag inactive.
COc1ccc(Nc2nc(-c3ccccc3O)nc3ccccc23)cc1 was read as RGS4 inh inactive, MrgX1 allo act inactive, MrgX1 antagonist inactive, RGS4 act -6.96* and MrgX1 ag inactive.
CCCC1=NN2C(=N)/C(=C\c3cc(C)n(-c4cc(C)cc(C)c4)c3C)C(=O)N=C2S1 was read as RGS4 inh inactive, MrgX1 allo act inactive, MrgX1 antagonist inactive, RGS4 act -8.56* and MrgX1 ag inactive.
`Cc1cc(C)n(C(C)CNC(=O)c2ccc3c(c2)OCO3)n1` (stereo unspecified) gave RGS4 inh inactive, MrgX1 allo act inactive, MrgX1 antagonist inactive, RGS4 act inactive and MrgX1 ag inactive.
Screening Cc1ccccc1CN1CCN(C(=O)c2cc(-c3ccncc3)nc3ccccc23)CC1 returned RGS4 inh inactive, MrgX1 allo act inactive, MrgX1 antagonist inactive, RGS4 act -7.09* and MrgX1 ag inactive.
`O=C(c1ccc([N+](=O)[O-])cc1)N1CCSC1c1ccccc1` (stereo unspecified) gave RGS4 inh inactive, MrgX1 allo act inactive, MrgX1 antagonist inactive, RGS4 act inactive and MrgX1 ag inactive.
CCNC(=S)N(Cc1ccccc1)Cc1nc2ccccc2c(=O)[nH]1 was read as RGS4 inh inactive, MrgX1 allo act inactive, MrgX1 antagonist inactive, RGS4 act inactive and MrgX1 ag inactive.
COc1ccc2oc(C(=O)OCc3c(C)noc3C)c(C)c2c1 was read as RGS4 inh inactive, MrgX1 allo act inactive, MrgX1 antagonist inactive, RGS4 act inactive and MrgX1 ag inactive.
Screening O=C(CCC(=O)OCC(=O)c1cccc([N+](=O)[O-])c1)Nc1ccccc1Cl returned RGS4 inh inactive, MrgX1 allo act inactive, MrgX1 antagonist -6.98*, RGS4 act inactive and MrgX1 ag inactive.
For N#C/C(=C/c1ccc(N2CCCCCC2)o1)c1ccc(Cl)cc1 the results were RGS4 inh inactive, MrgX1 allo act 6.47*, MrgX1 antagonist inactive, RGS4 act inactive and MrgX1 ag inactive.
O=C(Nc1cccc(-c2nc3ccccc3s2)c1)c1cc(-n2cnnc2)ccc1Cl was read as RGS4 inh inactive, MrgX1 allo act inactive, MrgX1 antagonist inactive, RGS4 act -8.27* and MrgX1 ag inactive.
Cc1ccc(C(=O)OC(C)C(=O)NC2CCCCC2C)cc1S(=O)(=O)N1CCCCC1 (stereo unspecified) was read as RGS4 inh inactive, MrgX1 allo act inactive, MrgX1 antagonist inactive, RGS4 act inactive and MrgX1 ag inactive.
For CC(=O)N1CCN(c2ccc(NC(=O)c3ccc([N+](=O)[O-])cc3Cl)cc2)CC1 the results were RGS4 inh inactive, MrgX1 allo act inactive, MrgX1 antagonist inactive, RGS4 act inactive and MrgX1 ag inactive.
`COc1ccc(-c2csc(NC(=O)c3ccc(C(C)(C)C)cc3)c2C(=O)O)cc1` gave RGS4 inh inactive, MrgX1 allo act 14.3*, MrgX1 antagonist inactive, RGS4 act inactive and MrgX1 ag inactive.
`Cc1cccc(-n2nc(C(=O)c3ccco3)cc(-c3nc4ccccc4[nH]3)c2=N)c1` gave RGS4 inh inactive, MrgX1 allo act inactive, MrgX1 antagonist inactive, RGS4 act -8.08* and MrgX1 ag inactive.
O=C1CCCN1CCCNc1ncnc2c1[nH]c1ccc(Cl)cc12 was read as RGS4 inh inactive, MrgX1 allo act inactive, MrgX1 antagonist inactive, RGS4 act inactive and MrgX1 ag 37.1*.
`CC1=NN(C(=O)COc2ccccc2C)C(O)(c2ccc(Cl)cc2)C1` (stereo unspecified) gave RGS4 inh inactive, MrgX1 allo act inactive, MrgX1 antagonist inactive, RGS4 act inactive and MrgX1 ag inactive.
For O=S(=O)(NCC1CCCN(Cc2ccccc2O)C1)c1cccc2cccnc12 (stereo unspecified) the results were RGS4 inh inactive, MrgX1 allo act inactive, MrgX1 antagonist inactive, RGS4 act inactive and MrgX1 ag inactive.
Screening Fc1ccc(C2N(c3ccccc3)C(=S)N3CCCN23)cc1 (stereo unspecified) returned RGS4 inh inactive, MrgX1 allo act inactive, MrgX1 antagonist inactive, RGS4 act inactive and MrgX1 ag inactive.
